E-sel inducer: E-selectin induction in HUVECs, primary screen, imaging, HUVEC, immunofluorescence imaging, single point; P16581; normalized: neutral wells 0, TNF-alpha wells 100; activation, % at 7.58 µM; 260,000 tested, 0.37% active;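 active = mean E-selectin-positive cell signal at least 10% of the positive control, reached in at least 60% of replicates, without over 20% cell loss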
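Assay system: HUVEC, human umbilical vein endothelial cells / Amount: 3,000 HUVEC/well / Controls: TNF-alpha positive control, DMSO neutral control / Compound dosing: single concentration / Medium: EGM-2 over gelatin coat / Evaluation: percent E-selectin-positive cells / Signal: immunofluorescence imaging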
DENV2 CPE rescue: inhibitors of DENV2 cytopathic effect, primary screen, cell-based, plate reader, single concentration. DENV2-infected cells, cytopathic effect rescue. CPE inhibition, % at 9.99 µM. 350,000 tested, 1.7% active. AID 651640, 2012; in the data active = CPE inhibition above about 20%, passing the limit was not always enough; tested in BHK-21 cells
SIRT5 block: SIRT5 desuccinylase inhibitors, primary screen, biochemical, fluorescence imaging, single point, set 5; NAD-dependent protein deacylase sirtuin-5, mitochondrial (Homo sapiens), Q9NXA8; AID 652115, 2013; 330,000 tested, 1.1% active; Purified SirT5, succinyl-peptide AMC, trypsin-coupled fluorescence; inhibition, % at 15 µM; in the data active = inhibition above about 15%
Target sequence (Q9NXA8 whole entry, looked up): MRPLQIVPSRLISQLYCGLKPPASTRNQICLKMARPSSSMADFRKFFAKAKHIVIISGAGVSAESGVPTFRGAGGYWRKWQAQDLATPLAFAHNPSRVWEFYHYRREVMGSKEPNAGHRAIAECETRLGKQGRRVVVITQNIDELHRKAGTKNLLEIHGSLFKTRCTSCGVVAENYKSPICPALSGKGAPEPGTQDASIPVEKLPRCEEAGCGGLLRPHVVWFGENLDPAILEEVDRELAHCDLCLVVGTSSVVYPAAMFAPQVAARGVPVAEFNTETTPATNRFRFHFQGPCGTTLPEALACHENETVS
A number is an active result; i = inactive; ? = inconclusive; nt = no result given; ! = not confirmed by another sample. Compounds with a hit are over-represented: about 2.8% of the library has one in this group of screens.

SMILES	E-sel inducer	DENV2 CPE rescue	SIRT5 block
CC=Cc1ccc2n(c1=O)C[C@@H]1[C@@H](CO)[C@H](C(=O)NCc3ccccc3)N(CC)[C@H]21 (mixture of isomers)	i	38	i
C[C@@H]1CN([C@H](C)CO)C(=O)c2cc(NS(C)(=O)=O)ccc2O[C@@H](C)CCCCO[C@@H]1CN(C)C(=O)C1CCCCC1	i	nt	nt
C[C@H](CO)N1C[C@H](C)[C@H](CN(C)C(=O)NC2CCCCC2)Oc2ccc(NC(=O)Nc3cccc4ccccc34)cc2CC1=O	i	i	i
O=C(C1CC1)N1C[C@@H]2N[C@H](C1)C2c1ccc(-c2cccc(F)c2)cc1 (stereo partly drawn)	i	59!	nt
COc1cccc(NC(=O)N2CC3(C2)[C@@H](c2ccccc2)[C@@H](CO)N3C(=O)C2CC2)c1	i	i	i
CCCc1cn(CC[C@H]2CC[C@H](NC(=O)C3CCCCC3)[C@@H](CO)O2)nn1	i	i	i
C[C@H]1CN([C@@H](C)CO)C(=O)c2cccc(NS(=O)(=O)c3cccs3)c2O[C@H]1CN(C)Cc1ccc(Cl)c(Cl)c1	i	i	i
O=C(O)c1ccc(CSc2nc3ccc(NC(=O)c4ccccc4C(=O)O)cc3s2)cc1	nt	i	17.1
O=C(NCCO)c1ccc2c3n(nc2c1)-c1ccc(Cl)cc1CO3	i	nt	nt
CCCCOc1ccc(S(=O)(=O)NNC(=O)c2cc3ccccc3o2)cc1	nt	i	30.6
COc1ccc(S(=O)(=O)N(C)C[C@@H]2Oc3ccc(NS(C)(=O)=O)cc3CC(=O)N([C@@H](C)CO)C[C@H]2C)cc1	nt	47.8	i
COCC(=O)N1CCCCN2[C@@H](CO)[C@@H](c3ccc(-c4ccc(C)cc4)cc3)[C@@H]2C1	i	66	i
C[C@@H]1NC(=O)OC1c1ccco1 (stereo partly drawn)	nt	i	nt
CCOC(=O)[C@]12CCC=C1N(Cc1ccc3c(c1)OCO3)C(=O)[C@H](CC(=O)NCCCCc1ccccc1)C2	nt	i	nt
C[C@@H]1CN([C@@H](C)CO)C(=O)Cc2cc(NC(=O)CCC(F)(F)F)ccc2O[C@@H]1CN(C)Cc1ccccc1	i	i	i
Cc1cc(C(=O)Nc2cccc3c2O[C@@H](CN(C)Cc2ccc(Oc4ccccc4)cc2)[C@H](C)CN([C@H](C)CO)C3=O)n(C)n1	i	i	22
Cc1cccc(-c2ccc([C@@H]3[C@@H](CO)N4CCCCN(S(=O)(=O)c5cccc(C)c5)C[C@@H]34)cc2)c1	i	21.0	i
Cc1ccccc1S(=O)(=O)N1CC(=O)N2[C@H](CO)[C@@H](c3ccc(C#CCN(C)C)cc3)[C@H]2C1	i	43	i
COc1ccc(C2=NOC(C(=O)Nc3c(C)n(C)n(-c4ccccc4)c3=O)C2)cc1 (stereo not drawn)	i	i	i
CC(C)C#Cc1cnc2c(c1)C(=O)N([C@H](C)CO)C[C@@H](C)[C@H](CN(C)C(=O)C1CCC1)O2	i	i	i
CC(C)C(=O)Nc1ccc2c(c1)C(=O)N(C)[C@@H]1CC[C@@H](CC(=O)NC3CCCC3)O[C@@H]1CO2	i	nt	nt
O=C1NC(=O)c2cc(Br)cc3cccc1c23	203.6	i	i
O=C(CN1C(=O)/C(=C/c2ccco2)SC1=S)Nc1ccc(O)c(C(=O)O)c1	nt	i	53
CN1C(=O)c2cc(NS(=O)(=O)c3ccc(Cl)cc3)ccc2OC[C@@H]2O[C@@H](CC(=O)N3CCc4ccccc4C3)CC[C@H]21	i	i	i
COc1ccccc1NC(=O)N[C@H]1CC[C@H](CCNS(=O)(=O)c2ccc(Cl)cc2)O[C@@H]1CO	i	i	i
SMILES	E-sel inducer	DENV2 CPE rescue	SIRT5 block
Cc1ccc(S(=O)(=O)Nc2ccc3c(c2)CC(=O)N([C@H](C)CO)C[C@H](C)[C@@H](CN(C)Cc2ccccc2)O3)cc1	i	?	i
COc1ccc(Cl)cc1NC(=O)CN(C)C(=O)C1COc2ccccc2O1 (stereo not drawn)	i	73	i
C[C@H]1CCCCO[C@@H](CN(C)C(=O)NC2CCCCC2)[C@@H](C)CN([C@@H](C)CO)C(=O)c2cc(NS(=O)(=O)c3ccccc3)ccc2O1	i	30	i
C[C@H](CO)N1C[C@H](C)[C@H](CN(C)C(=O)Nc2ccc3c(c2)OCO3)Oc2c(NC(=O)C3CCCCC3)cccc2C1=O	i	i	i
O=C(O)c1ccccc1-c1ccc(C=c2sc3nc4cc(Br)cnc4n3c2=O)o1	i	?	29.5
C[C@H](CO)N1C[C@H](C)[C@H](CN(C)Cc2ccncc2)Oc2ncc(Br)cc2C1=O	i	85!	i
C[C@H]1CN([C@@H](C)CO)C(=O)Cc2cc(NC(=O)CCC(F)(F)F)ccc2O[C@@H]1CN(C)C(=O)NC1CCCCC1	i	i	i
COc1ccccc1NC(=O)Nc1ccc2c(c1)C(=O)N(C)C[C@H](OC)[C@H](C)CN[C@H](C)CO2	i	i	i
COc1ccc(NC(=O)N(C)C[C@@H]2Oc3ccc(NS(=O)(=O)c4ccc(F)cc4)cc3C(=O)N([C@H](C)CO)C[C@H]2C)cc1	i	i	40.2
CCn1c(C)nc2cc(C(=O)NNC(=S)Nc3ccc(Cl)cc3)ccc21	i	i	i
COc1cc(NC(=O)COC(=O)CO/N=C(\C)c2ccc3c(c2)OCO3)cc(OC)c1	i	i	i
COc1ccc2c3c([nH]c2c1)[C@@H](CO)N(C(=O)C1CCOCC1)CC31CN(C)C1	i	90	nt
CCO[C@H]1OC(C(=O)NC2CC2)=C[C@@H](c2coc3ccccc3c2=O)[C@@H]1CCCO	i	i	i
COc1ccccc1NS(=O)(=O)c1cccc(C(=O)NCC(c2ccco2)N2CCCC2)c1 (stereo not drawn)	i	i	i
COc1cccc(NC(=O)N[C@@H]2C=C[C@H](CC(=O)N3CCN(C)CC3)O[C@H]2CO)c1	i	i	i
COc1ccc(NC(=O)Nc2ccc3c(c2)CC(=O)N([C@H](C)CO)C[C@H](C)[C@H](CN(C)S(=O)(=O)c2cn(C)cn2)O3)cc1	nt	26.7	i
COc1ccccc1C(=O)Nc1ccc2c(c1)OC[C@H](C)N(CC1CC1)C[C@H](C)[C@H](OC)CN(C)C2=O	i	nt	nt
Cc1noc(C)c1S(=O)(=O)Nc1ccc2c(c1)C(=O)N([C@H](C)CO)C[C@H](C)[C@@H](CN(C)Cc1ccccc1)O2	i	i	i
O=C(C1CCCC1)N1CC[C@@H]2[C@H]1c1cc(C#Cc3ccc(F)cc3)ccc1N[C@@H]2CO	i	i	i
CC(=O)Nc1ccc(NC(=O)C(C)N2CCN(S(=O)(=O)c3ccc(C)cc3)CC2)cc1 (stereo not drawn)	i	i	i
CC(C)(CO)CNC(=O)CCc1nnc(Cc2ccc(-c3ccccc3)cc2)o1	nt	i	26
Cc1ccccc1S(=O)(=O)N1C[C@H](O)COC[C@H]2O[C@H](CC(=O)O)CC[C@@H]21	i	i	i
O=C(Nc1ccc(F)cc1)Nc1ccc2c(c1)[C@H]1C[C@@H](CC(=O)N3CCCCC3)O[C@H](CO)[C@H]1O2	i	i	nt
COc1ccc(C#Cc2ccc([C@@H]3[C@@H](CO)N4CCCCN(S(=O)(=O)c5ccccc5)C[C@H]34)cc2)cc1	i	i	i

Screening data (PubChem BioAssay)
